The values below come from ChEMBL document CHEMBL4017489, “Design, Synthesis, and Evaluation of New Selective NM23-H2 Binders as c-MYC Transcription Inhibitors via Disruption of the NM23-H2/G-Quadruplex Interaction” (J Med Chem, 2017).

The term Kd denotes the constant that tells how readily two partners part at equilibrium.

Active and inactive are the calls of the source. The calls are words filed in the database; no cut-off is given here.

Data set [1] deals with SiHa. As to the kind of experiment: Induction of apoptosis in human SiHa cells assessed as necrotic cells at 1 uM after 48 hrs by Annexin V-FITC/propidium iodide based flow cytometric analysis (reference value: 0.3%). Format: functional. (In general: In flow cytometry, cells or beads pass a laser one at a time.)
The target of data set [2] is T1, Nucleoside diphosphate kinase B (Homo sapiens, UniProt P22392). Description: Binding affinity to NM23-H2 in human SiHa cells assessed as disruption of protein interaction with c-myc G-quadruplex DNA by measuring decrease in c-MYC mRNA level after 9 hrs by RT-PCR analysis. Format: cell-based. Summed up: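 SiHa cells treated at 0, 0.5, 1.0, 2.0 μM for 9 h; TRIzol RNA, 1.5 μg reverse-transcribed with oligo(dT); semiquantitative PCR, 30 cycles, 58 °C annealing; bands normalized to β-actin, untreated 100%; three repeats.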
T1 sequence (P22392 whole entry): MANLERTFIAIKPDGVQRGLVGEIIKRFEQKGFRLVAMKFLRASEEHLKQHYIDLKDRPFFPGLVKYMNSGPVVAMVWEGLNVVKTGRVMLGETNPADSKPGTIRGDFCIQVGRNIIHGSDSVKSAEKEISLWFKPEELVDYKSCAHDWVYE

Data set [3] concerns SiHa. As to the kind of experiment: Cell cycle arrest in human SiHa cells assessed as accumulation at S phase at 2 uM after 6 hrs by propidium iodide staining based flow cytometry (reference value: 13 %). It counts as functional. The gist of the method:
(§1)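 SiHa cells (2.0 × 10^5 per well) plated 24 h, then exposed to 2 μM compound or left untreated for 3, 6, 9, 12, 24, 36 or 48 h. Cells washed in PBS, fixed overnight in ice-cold 70% ethanol, treated with 20 μg/mL RNase A for 30 min at 37 °C, stained with PI, and read by flow cytometry at 488 nm. Phase percentages compared with untreated control; at least three experiments.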

Data set [4] concerns the target Nucleoside diphosphate kinase B (Homo sapiens, UniProt P22392, G113F). Description: Binding affinity to NM23-H2 G113F mutant (unknown origin) by SPR analysis.
Data set [5] is described as follows: Cell cycle arrest in mouse primary mesangial cells at 2 uM after 9 to 48 hrs by propidium iodide staining based flow cytometry method.
Data set [6] has as its system SiHa. Description: Effect on NM23-H2 mRNA level in human SiHa cells up to 2 uM after 9 hrs by RT-PCR analysis. Format: functional, cell-based. Summed up: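 SiHa cells treated with 0, 0.5, 1.0 or 2.0 μM for 9 h. TRIzol RNA (1.5 μg) reverse-transcribed with M-MLV and oligo(dT) for 1 h at 42 °C. Semiquantitative PCR run for 30 cycles (58 °C annealing) and products resolved on 1.5% agarose. Band intensity normalized to β-actin, with untreated sample set at 100%; three repeats.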

In data set [7] the test system is SiHa. Description: Induction of apoptosis in human SiHa cells assessed as late apoptotic cells at 2 uM after 48 hrs by Annexin V-FITC/propidium iodide based flow cytometric analysis (reference value: 0.7 %). Format: functional.
Data set [8] relates to SiHa. Description: Cell cycle arrest in human SiHa cells assessed as accumulation at G0/G1 phase at 2 uM after 48 hrs by propidium iodide staining based flow cytometry (reference value: 48 %). Format: functional. Summed up: (§2)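 SiHa cells plated 24 h, treated at 2 μM for 3–48 h; fixed in ice-cold 70% ethanol overnight, RNase A 20 μg/mL 37 °C 30 min, PI-stained, flow cytometry at 488 nm; phase percentages quantified; at least three experiments.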

Data set [9] deals with SiHa. Description: Cell cycle arrest in human SiHa cells assessed as accumulation at sub-G1 phase at 2 uM after 12 hrs by propidium iodide staining based flow cytometry relative to control. Format: functional. The gist of the method: as §1
For data set [10], the system named is SiHa. As to the kind of experiment: Cell cycle arrest in human SiHa cells assessed as accumulation at G0/G1 phase at 2 uM after 6 hrs by propidium iodide staining based flow cytometry (reference value: 48 %). Format: functional. The gist of the method:
as §2

In data set [11] the test system is SiHa. As to the kind of experiment: Down regulation of CDK4 expression in human SiHa cells at 0.5 to 2 uM after 24 to 48 hrs by Western blot analysis. It counts as functional, cell-based. The gist of the method: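 SiHa cells (2.0 × 10^5) treated with compound at various concentrations for 24 or 48 h, then lysed at 4 °C. Protein measured by BCA; 30 μg run on 10% SDS-PAGE and transferred to nitrocellulose. Membranes blocked in 5% milk, probed with primary antibodies overnight at 4 °C, then HRP secondary for 2 h, and detected by chemiluminescence. Bands quantified by densitometry; at least three experiments.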

The nature of data set [12]: Binding affinity to N-terminal NT-647-NHS labeled NM23-H2 D121A mutant (unknown origin) after 30 mins by MST analysis. Set-up: species or system Homo sapiens.
The subject of data set [13] is Mus musculus. Description: Toxicity in BALB/C nude mouse xenografted with human SiHa cells assessed as distress at 2.5 to 5 mg/kg, ip administered daily after 3 weeks. It counts as organism-based. The settings on record: in vivo, 504 h. The gist of the method:
(§3)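 SiHa cells implanted in the right armpit of BALB/c nu/nu mice. At approximately 50 mm3, mice randomized (n = 8/group) to vehicle, compound 2.5 or 5.0 mg/kg, or doxorubicin 1.0 mg/kg, given ip daily for 3 weeks. Body weight and signs of pain, distress or discomfort monitored; tumors excised and weighed. Data given as mean ± SEM, t test against vehicle.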
(In general: In xenograft studies the graft and the host belong to different species.)

Data set [14] deals with Mus musculus. Description: Toxicity in BALB/C nude mouse xenografted with human SiHa cells assessed as change in body weight at 2.5 to 5 mg/kg, ip administered daily after 3 weeks. It counts as organism-based. The settings on record: in vivo, 504 h. The gist of the method: as §3
The test system of data set [15] is Mus musculus. Description: Toxicity in BALB/C nude mouse xenografted with human SiHa cells at 2.5 to 5 mg/kg, ip administered daily after 3 weeks. It counts as organism-based. The settings on record: in vivo, 504 h. The gist of the method: as §3
Data set [16] concerns SiHa. Description: Cell cycle arrest in human SiHa cells assessed as accumulation at G2/M phase at 2 uM after 3 hrs by propidium iodide staining based flow cytometry (reference value: 39%). Format: functional. Summed up:
as §2

Data set [17] has as its system SiHa. As to the kind of experiment: Cell cycle arrest in human SiHa cells assessed as accumulation at G0/G1 phase at 2 uM after 12 hrs by propidium iodide staining based flow cytometry (reference value: 48 %). Format: functional. Summed up:
as §2

The subject of data set [18] is SiHa. Description: Cell cycle arrest in human SiHa cells assessed as accumulation at S phase at 2 uM after 3 hrs by propidium iodide staining based flow cytometry (reference value: 13%). Format: functional. The gist of the method:
as §1

Data set [19] has as its system SiHa. As to the kind of experiment: Antitumor activity against human SiHa cells xenografted in BALB/C nude mouse assessed as tumor growth inhibition at 5 mg/kg, ip administered daily after 3 weeks relative to control. It counts as functional. The note with it: 504 h, read-out: TGI.
The test system of data set [20] is Mus musculus. Description: Toxicity in BALB/C nude mouse xenografted with human SiHa cells assessed as discomfort at 2.5 to 5 mg/kg, ip administered daily after 3 weeks. It counts as organism-based. The settings on record: in vivo, 504 h. The gist of the method: as §3
For data set [21], the system named is SiHa. Description: Induction of apoptosis in human SiHa cells assessed as early apoptotic cells at 1 uM after 48 hrs by Annexin V-FITC/propidium iodide based flow cytometric analysis (reference value: 1.4 %). It counts as functional.
Data set [22] has as its system SiHa. Description: Induction of apoptosis in human SiHa cells assessed as increase in cleaved PARP level after 48 hrs by Western blot analysis. It counts as functional, cell-based. Summed up: (§4)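 SiHa cells treated with 0, 0.5, 1.0 or 2.0 μM for 48 h and lysed for total protein. Caspase-3, cleaved caspase-3, PARP and cleaved PARP detected by Western blot (30 μg protein, 10% SDS-PAGE, HRP chemiluminescence). Bands quantified by densitometry; at least three experiments.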
(In general: Immunoblotting shows a protein as a band on a membrane.)

The target of data set [23] is T1, Nucleoside diphosphate kinase B. As to the kind of experiment: Binding affinity to NM23-H2 in human SiHa cells assessed as disruption of protein interaction with c-myc G-quadruplex DNA by measuring decrease in c-MYC protein expresson at 1 to 2 uM after 48 hrs by Western blot analysis. It counts as cell-based. The gist of the method: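 SiHa cells treated 48 h; lysates (30 μg) on 10% SDS-PAGE, nitrocellulose, anti-c-MYC overnight at 4 °C, HRP secondary, chemiluminescence; β-actin internal control; three repeats.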

The subject of data set [24] is SiHa. As to the kind of experiment: Induction of apoptosis in human SiHa cells assessed as increase in cleaved caspase-3 level after 48 hrs by Western blot analysis. It counts as functional, cell-based. Summed up: as §4

Sequence of Nucleoside diphosphate kinase B (Homo sapiens, UniProt P22392, G113F) (P22392 whole entry G113F): as the sequence (P22392 whole entry) above, with G113F counted along it

For the molecule `CN(C)CCCNc1cc2nc3n(c(=O)c2cc1F)CC/C3=C\c1ccc(OCc2ccccc2)cc1O`, the Activity is 1.3% in data set [1]; “Dose-dependent effect” in data set [2]; 12% in data set [3]; “Non-Toxic” in data set [5]; 90.3% in data set [7]; 0% in [8]. The Activity in [9] is listed as 8%; in [10] it was 62%; in data set [13] it was “Non-Toxic”; in data set [14], “Non-Toxic”; in [15] it was “Non-Toxic”; in [16], 38%. Moreover, the Activity in data set [17] is 54%; in data set [18], 11%; in [20], “Non-Toxic”; in data set [21], 80.7%; in data set [22] it was “Dose-dependent effect”; in data set [24], “Dose-dependent effect”. In addition, the Kd in data set [4] stood at 15.5 µM; in data set [12], 94.1 µM. For the same molecule, the result in data set [6] was inactive. The outcome in data set [11] and in data set [23] was Active. Also, the inhibition in vivo at 5 mg/kg in data set [19] stood at 64.8%.
